The target in data set [1] is T1, Motilin receptor (Oryctolagus cuniculus, UniProt A5A4K8). Put plainly: Antagonist activity at MTL receptor in rabbit duodenum homogenate. It is filed as functional, tissue-based. Particulars: read-out: pA2 (converted).
The target in data set [2] is T1, Motilin receptor. The experiment in a line: Displacement of [125I]motilin from MTL receptor in rabbit duodenum homogenate. In outline: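 Tissue homogenate incubated at 25 °C with 25 pM [¹²⁵I]motilin for 120 min. Stopped with ice-cold buffer, then bound and free ligand separated by centrifugation at 1500g for 5 min. Pellet washed with ice-cold buffer and counted by gamma counter. IC₅₀ is the concentration displacing 50% of ¹²⁵I-motilin binding.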

The nature of data set [3]: Metabolic stability in rat liver S9 fraction assessed as compound remaining after 30 mins. It is filed as ADME, subcellular. Particulars: read-out: Stability. In outline: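 Compound incubated with rat liver S-9 for 30 min at 37 °C. Stability is expressed as residual % of compound.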
Data set [4] is described as follows: Oral bioavailability in rat at 10 mg/kg. Particulars: in vivo. It is filed as ADME, organism-based.
The subject of data set [5] is Canis familiaris. The experiment in a line: Suppression of MTL receptor-mediated motilin-induced gastric motility in conscious dog 5 mg/kg administered 30 mins before motilin challenge. It is filed as functional, organism-based. Also noted: dose 5 mg/kg. As to conditions: Canis lupus familiaris; Stomach.
The test system of data set [6] is Canis familiaris. The experiment in a line: Suppression of MTL receptor-mediated motilin-induced colonic motility in conscious dog 5 mg/kg administered 30 mins before motilin challenge. It is filed as functional, organism-based. Also noted: dose 5 mg/kg. Particulars: Canis lupus familiaris.
A short description of data set [7]: Apparent permeability across human Caco-2 cells at pH 6.8. Particulars: Caco-2, pH 6.8. It is filed as ADME, cell-based.

The structures appear in SMILES notation. Calls of active or inactive are those of the source. The calls are words filed in the database; no cut-off is given here. Where a SMILES comes first, the peptide text is derived from it.

T1 sequence (A5A4K8 whole entry): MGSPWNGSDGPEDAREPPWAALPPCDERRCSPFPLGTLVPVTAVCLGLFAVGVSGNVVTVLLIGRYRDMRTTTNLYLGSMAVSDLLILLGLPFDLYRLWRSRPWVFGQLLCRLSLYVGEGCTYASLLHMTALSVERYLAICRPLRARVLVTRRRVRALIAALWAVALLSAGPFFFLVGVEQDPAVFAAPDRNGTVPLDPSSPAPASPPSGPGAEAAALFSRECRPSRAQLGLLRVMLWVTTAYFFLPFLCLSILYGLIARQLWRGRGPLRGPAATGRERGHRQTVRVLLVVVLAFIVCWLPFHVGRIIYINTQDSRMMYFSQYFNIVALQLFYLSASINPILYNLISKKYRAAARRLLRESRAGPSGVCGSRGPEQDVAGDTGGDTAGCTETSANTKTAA

Consider `CC(C)C[C@H](NC(=O)[C@@H](N)Cc1ccccc1)C(=O)N[C@@H](Cc1ccc(O)c(C(C)(C)C)c1)C(N)=O` (HELM PEPTIDE1{F.L.[CC(C)(C)c1cc(C[C@H](N[*:1])C(=O)[*:2])ccc1O].[am]}$$$$V2.0), for which the Kb at Motilin receptor [1] is 50.1 nM. Besides, the IC50 (in general, the concentration that inhibits the measured activity by half) at Motilin receptor [2] turned out to be 27 nM.
The matching figures for `CC(C)(C)c1cc(C[C@H](NC(=O)[C@@H](NC(=O)[C@@H](N)Cc2ccccc2)c2ccccc2)C(N)=O)ccc1O` (HELM PEPTIDE1{F.[Phg].[CC(C)(C)c1cc(C[C@H](N[*:1])C(=O)[*:2])ccc1O].[am]}$$$$V2.0): 15.8 nM and 12 nM.
Take `CC(C)[C@@H](C(=O)N[C@@H](Cc1ccc(O)c(C(C)(C)C)c1)C(N)=O)N(C)C(=O)[C@@H](N)Cc1ccccc1` (HELM PEPTIDE1{F.[meV].[CC(C)(C)c1cc(C[C@H](N[*:1])C(=O)[*:2])ccc1O].[am]}$$$$V2.0): the remaining at 0.5 h in data set [3] stood at 69%. Further, the bioavailability (usually dose-corrected exposure relative to a reference, in per cent) in data set [4] worked out at 6%. Besides, the Kb on Motilin receptor [1] is 12.6 nM. On Motilin receptor [2], this molecule showed an IC50 of 1.1 nM.
For the molecule `CC(C)[C@H](NC(=O)[C@@H](N)Cc1ccccc1)C(=O)N(C)[C@@H](Cc1ccc(O)c(C(C)(C)C)c1)C(N)=O` (HELM PEPTIDE1{F.V.[CN([C@@H](Cc1ccc(O)c(C(C)(C)C)c1)C(=O)[*:2])[*:1]].[am]}$$$$V2.0), in data set [3], the remaining at 0.5 h was 7%. Further, on Motilin receptor [1], the Kb was 63.1 nM. Moreover, the IC50 on Motilin receptor [2] stood at 24 nM.
Turning to `C[C@H](NC(=O)[C@@H](N)Cc1ccccc1)C(=O)N[C@@H](Cc1ccc(O)c(C(C)(C)C)c1)C(N)=O` (HELM PEPTIDE1{F.A.[CC(C)(C)c1cc(C[C@H](N[*:1])C(=O)[*:2])ccc1O].[am]}$$$$V2.0), on Motilin receptor [1], the Kb is over 1000 nM. This molecule also displayed an IC50 on Motilin receptor [2] of 185 nM.
As to `CC(C)(C)c1cc(C[C@H](NC(=O)[C@H](Cc2ccccc2)NC(=O)[C@@H](N)Cc2ccccc2)C(N)=O)ccc1O` (HELM PEPTIDE1{F.F.[CC(C)(C)c1cc(C[C@H](N[*:1])C(=O)[*:2])ccc1O].[am]}$$$$V2.0), the Kb at Motilin receptor [1] was 63.1 nM. Further, the IC50 on Motilin receptor [2] worked out at 6 nM.
Turning to `CC(C)[C@H](NC(=O)[C@@H](N)Cc1ccccc1)C(=O)N[C@@H](Cc1ccc(O)c(C(C)(C)C)c1)C(N)=O` (HELM PEPTIDE1{F.V.[CC(C)(C)c1cc(C[C@H](N[*:1])C(=O)[*:2])ccc1O].[am]}$$$$V2.0), the Kb on Motilin receptor [1] was 126 nM. This molecule also gave an IC50 on Motilin receptor [2] of 46 nM.
Take `CC(C)[C@@H](C(=O)N(C)[C@@H](Cc1ccc(O)c(C(C)(C)C)c1)C(N)=O)N(C)C(=O)[C@@H](N)Cc1ccccc1` (HELM PEPTIDE1{F.[meV].[CN([C@@H](Cc1ccc(O)c(C(C)(C)C)c1)C(=O)[*:2])[*:1]].[am]}$$$$V2.0): in data set [3], the remaining at 0.5 h is 80%. Also, the outcome with Canis familiaris [5] and in the data set with Canis familiaris [6] was Active. For the same molecule, the bioavailability in data set [4] amounted to 30%. For the same molecule, the Papp (commonly a coefficient for how fast a substance crosses the barrier) in data set [7] was 2.31 ×10⁻⁶ cm/s. For the same molecule, the Kb at Motilin receptor [1] is 2.51 nM. Further, the IC50 on Motilin receptor [2] is 4.3 nM.
As for `CC(C)[C@@H](C(=O)N[C@H](C)Cc1ccc(O)c(C(C)(C)C)c1)N(C)C(=O)[C@@H](N)Cc1ccccc1`, the remaining at 0.5 h in data set [3] came out at 100%. The result in the data set with Canis familiaris [5] and with Canis familiaris [6] was Active. Also, the bioavailability in data set [4] turned out to be 65%. The Papp in data set [7] was determined as 12.1 ×10⁻⁶ cm/s. Further, the Kb at Motilin receptor [1] is 3.98 nM. This molecule displayed an IC50 on Motilin receptor [2] of 1.9 nM.
Regarding `CC(C)(C)c1cc(C[C@@H]2NC(=O)[C@@H](NC(=O)[C@@H](N)Cc3ccccc3)CCCCCC(=O)CCNC2=O)ccc1O`, the Kb on Motilin receptor [1] was 39.8 nM. On Motilin receptor [2], the IC50 is 12 nM.

The values above are taken from ChEMBL document CHEMBL1137004, “Discovery of novel motilin antagonists: Conversion of tetrapeptide leads to orally available peptidomimetics” (Bioorg Med Chem Lett, 2009).
